Measurements taken from ChEMBL document CHEMBL1130401, “Retinoic acid conjugates as potential antitumor agents: synthesis and biological activity of conjugates with Ara-A, Ara-C, 3(2H)-furanone, and aniline mustard moieties” (J Med Chem, 1997).
Values after ≈ are worked out from the molar mass of the structure shown.

Legend:
[1] = system: HL-60; assay: The cytotoxic activity in HL-60 cells; format: functional, cell-based; details: Homo sapiens
How it was run: (§1)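 HL-60 cells from ATCC. Each well received 7.5 × 10⁴ cells plus test compound. Cells grew for 72 h at 37 °C in humidified, CO₂-controlled air, with growth linear over this period. Cells were then counted in a Coulter counter. IC50 is the concentration that cut cell number by 50%.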

[2] = system: HL-60; assay: Differentiating activity of compound in HL60 cells at conc 50 ug/mL; format: functional, Homo sapiens
How it was run: (§2)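 10⁶ HL-60 cells were exposed to compound for 6 days, then resuspended in RPMI-1640 with 20% FBS and 2 mM L-glutamine. An equal volume of fresh NBT solution (2 mg/mL, with PMA 200 ng/mL in PBS pH 7.2) was added and incubated 40 min at 37 °C with shaking. Cells were chilled, pelleted and resuspended. Formazan-positive cells were counted by hemocytometer (≥200 cells scored). Untreated cultures served as controls.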

[3] = system: HL-60; assay: Differentiating activity of compound in HL60 cells at conc 10 ug/mL; format: functional, Homo sapiens; how it was run: as §2
[4] = system: HL-60; assay: Differentiating activity of compound in HL60 cells at conc 0.5 ug/mL; format: functional, Homo sapiens; how it was run: as §2
[5] = system: HL-60; assay: Differentiating activity of compound in HL60 cells at conc 2 ug/mL; format: functional, Homo sapiens; how it was run: as §2
[6] = system: HL-60; assay: (§3) Differentiating activity of compound in HL60 cells at conc 1 ug/mL; format: functional, Homo sapiens
How it was run: (§4)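 HL-60 (ATCC) cells exposed to compound for 6 days; 10⁶ cells resuspended in 1 mL RPMI-1640 with 20% FBS and 2 mM L-glutamine, mixed with 1 mL fresh NBT (2 mg/mL) containing PMA 200 ng/mL in PBS pH 7.2, 40 min at 37 °C shaking, ice-stopped, pelleted. Formazan-positive cells counted by hemocytometer light microscopy, ≥200 cells scored; value = % NBT-positive cells.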

[7] = system: HL-60; assay: (§5) Differentiating activity of compound in HL60 cells at conc 4 ug/mL; format: functional, Homo sapiens; how it was run: as §4
[8] = system: HL-60; assay: Differentiating activity of compound in HL60 cells at conc 1.4 ug/mL; format: functional, Homo sapiens
[9] = system: HL-60; assay: Differentiating activity of compound in HL60 cells at conc 2.8 ug/mL; format: functional, Homo sapiens
[10] = system: HL-60; assay: Differentiating activity of compound in HL60 cells at conc 5.6 ug/mL; format: functional, Homo sapiens
[11] = system: HL-60; assay: Differentiating activity of compound in HL60 cells at conc 0.32 ug/mL; format: functional, Homo sapiens; how it was run: as §2
[12] = system: HL-60; assay: Differentiating activity of compound in HL60 cells at conc 0.08 ug/mL; format: functional, Homo sapiens; how it was run: as §2
[13] = system: HL-60; assay: Differentiating activity of compound in HL60 cells at conc 0.05 ug/mL; format: functional, Homo sapiens; how it was run: as §2
[14] = system: HL-60; assay: Differentiating activity of compound in HL60 cells at conc 0.2 ug/mL; format: functional, Homo sapiens; how it was run: as §2
[15] = system: HL-60; assay: Differentiating activity of compound in HL60 cells at conc 0.03 ug/mL; format: functional, Homo sapiens
[16] = system: HL-60; assay: Differentiating activity of compound in HL60 cells at conc 0.0003 ug/mL; format: functional, Homo sapiens
[17] = system: HL-60; assay: Differentiating activity of compound in HL60 cells at conc 0.003 ug/mL; format: functional, Homo sapiens
[18] = system: HL-60; assay: Cytotoxic activity in HL-60 cells; format: functional, cell-based; details: Homo sapiens; how it was run: as §1
[19] = system: HL-60; assay: Differentiating activity of compound in HL60 cells at conc 0.4 ug/mL; format: functional, Homo sapiens; how it was run: as §2
[20] = system: HL-60; assay: Differentiating activity of compound in HL60 cells at conc 0.016 ug/mL; format: functional, Homo sapiens; how it was run: as §2
[21] = system: HL-60; assay: as §5; format: functional, Homo sapiens; how it was run: as §2; remark: listed apart in the source
[22] = system: HL-60; assay: as §3; format: functional, Homo sapiens; how it was run: as §2; remark: listed apart in the source

## Nc1ncnc2c1ncn2[C@@H]1O[C@H](CO)[C@@H](O)[C@@H]1O [VIDARABINE]
[1]
  IC50: 20.9 µg/mL (≈ 78.2 µM)
[2]
  NBT positive cells: 12%
[3]
  NBT positive cells: 9%

## CC1=C(/C=C/C(C)=C/C=C/C(C)=C/C(=O)O[C@H]2C(O)[C@@H](CO)O[C@H]2n2cnc3c(N)ncnc32)C(C)(C)CCC1 (some centres not stated)
[4]
  NBT positive cells: 34%
[1]
  IC50: 1.96 µg/mL (≈ 3.57 µM)
[5]
  NBT positive cells: 36%

## CC1=C(/C=C/C(C)=C/C=C/C(C)=C/C(=O)Nc2ccc(N(CCCl)CCCl)cc2)C(C)(C)CCC1
[1]
  IC50: 3.7 µg/mL (≈ 7.18 µM)
[6]
  NBT positive cells: 24%
[7]
  NBT positive cells: 43%

## CC1=C(/C=C/C(C)=C/C=C/C(C)=C/C(=O)Nc2ncnc3c2ncn3[C@@H]2O[C@@H]3CO[Si](C(C)C)(C(C)C)O[Si](C(C)C)(C(C)C)OC3[C@@H]2O)C(C)(C)CCC1 (some centres not stated)
[4]
  NBT positive cells: 31%
[1]
  IC50: 2.08 µg/mL (≈ 2.63 µM)
[5]
  NBT positive cells: 31%

## C[S+](C)[O-] [DIMETHYL SULFOXIDE]
[8]
  NBT positive cells: 12%
[9]
  NBT positive cells: 28%
[10]
  NBT positive cells: 53%

## CC1=C(/C=C/C(C)=C/C=C/C(C)=C/C(=O)OC/C=C(\C)C2=CC(=O)C(C)(C)O2)C(C)(C)CCC1
[1]
  IC50: < 0.32 µg/mL
[11]
  NBT positive cells: 34%
[12]
  NBT positive cells: 33%

## CC1=C(/C=C/C(C)=C/C=C/C(C)=C/C(=O)Nc2ncnc3c2ncn3[C@@H]2O[C@H](CO)C(O)[C@@H]2O)C(C)(C)CCC1 (some centres not stated)
[13]
  NBT positive cells: 41%
[14]
  NBT positive cells: 46%
[1]
  IC50: < 0.32 µg/mL

## CC1=C(/C=C/C(C)=C/C=C/C(C)=C/C(=O)Nc2ccn([C@@H]3O[C@H](CO)C(O)[C@@H]3O)c(=O)n2)C(C)(C)CCC1 (some centres not stated)
[1]
  IC50: < 0.32 µg/mL
[11]
  NBT positive cells: 37%
[12]
  NBT positive cells: 29%

## CC1=C(/C=C/C(C)=C/C=C/C(C)=C/C(=O)O)C(C)(C)CCC1 [TRETINOIN]
[15]
  NBT positive cells: 89%
[16]
  NBT positive cells: 34%
[17]
  NBT positive cells: 67%

## CC1=C(/C=C/C(C)=C/C=C/C(C)=C/C(=O)Nc2ccn([C@@H]3O[C@@H]4CO[Si](C(C)C)(C(C)C)O[Si](C(C)C)(C(C)C)OC4[C@@H]3O)c(=O)n2)C(C)(C)CCC1 (some centres not stated)
[13]
  NBT positive cells: 44%
[14]
  NBT positive cells: 54%
[18]
  IC50: < 0.32 µg/mL

## Nc1ccn([C@@H]2O[C@H](CO)[C@@H](O)[C@@H]2O)c(=O)n1 [CYTARABINE]
[19]
  NBT positive cells: 20%
[1]
  IC50: 0.029 µg/mL (≈ 0.119 µM)
[20]
  NBT positive cells: 8%
[12]
  NBT positive cells: 5%

## CC1=C(/C=C/C(C)=C/C=C/C(C)=C/C(=O)NCCCNC(=O)/C=C(C)/C=C/C=C(C)/C=C/C2=C(C)CCCC2(C)C)C(C)(C)CCC1
[21]
  NBT positive cells: 65%
[22]
  NBT positive cells: 33%
[1]
  IC50: 3.71 µg/mL (≈ 5.81 µM)
